# Target: T1, Adenosine receptor A1 (Homo sapiens, UniProt P30542)
# T1 sequence (P30542 whole entry): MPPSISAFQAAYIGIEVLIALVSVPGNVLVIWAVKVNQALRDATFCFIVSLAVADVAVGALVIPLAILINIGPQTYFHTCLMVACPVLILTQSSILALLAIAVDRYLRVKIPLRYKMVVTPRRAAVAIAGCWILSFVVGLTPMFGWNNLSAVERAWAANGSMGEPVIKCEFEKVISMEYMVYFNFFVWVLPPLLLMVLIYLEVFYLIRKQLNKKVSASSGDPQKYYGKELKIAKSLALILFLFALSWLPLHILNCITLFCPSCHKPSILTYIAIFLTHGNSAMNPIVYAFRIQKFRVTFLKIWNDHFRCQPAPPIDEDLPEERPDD
# Assay: Displacement of [3H]CCPA from human recombinant adenosine A1 receptor expressed in CHO cells
# Assay type: cell-based
row,SMILES,Ki [nM]
1,CONc1nc(C#C[Si](C)(C)C)nc2c1ncn2[C@@H]1O[C@H](CO)[C@@H](O)[C@H]1O,22
2,CCCCCc1ccc(C#Cc2nc(NOC)c3ncn([C@@H]4O[C@H](CO)[C@@H](O)[C@H]4O)c3n2)cc1,730
3,CONc1nc(C#Cc2ccc(C(N)=O)cc2)nc2c1ncn2[C@@H]1O[C@H](CO)[C@@H](O)[C@H]1O,901
4,CONc1nc(C#Cc2ccc(F)cc2)nc2c1ncn2[C@@H]1O[C@H](CO)[C@@H](O)[C@H]1O,2790
5,CCNC(=O)[C@H]1O[C@@H](n2cnc3c(NOC)nc(C#Cc4ccc(C(C)=O)cc4)nc32)[C@H](O)[C@@H]1O,1230
6,CCNC(=O)[C@H]1O[C@@H](n2cnc3c(NOC)nc(C#Cc4ccc(F)cc4)nc32)[C@H](O)[C@@H]1O,1880

# Target: Adenosine receptor A2a (Homo sapiens, UniProt P29274)
# Sequence (P29274 whole entry): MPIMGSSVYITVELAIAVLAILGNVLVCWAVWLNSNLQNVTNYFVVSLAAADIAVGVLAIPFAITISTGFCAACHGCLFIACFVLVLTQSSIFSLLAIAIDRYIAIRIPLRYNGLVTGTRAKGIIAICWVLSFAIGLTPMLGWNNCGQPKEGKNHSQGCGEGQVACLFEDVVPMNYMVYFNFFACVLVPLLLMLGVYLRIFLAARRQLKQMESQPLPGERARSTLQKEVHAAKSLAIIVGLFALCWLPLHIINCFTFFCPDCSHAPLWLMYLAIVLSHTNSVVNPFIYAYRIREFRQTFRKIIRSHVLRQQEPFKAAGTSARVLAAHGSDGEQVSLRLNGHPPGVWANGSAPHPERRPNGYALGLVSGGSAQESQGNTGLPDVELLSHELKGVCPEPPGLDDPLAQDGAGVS
# Assay: Displacement of [3H]NECA from human recombinant adenosine A2A receptor expressed in CHO cells
# Assay type: cell-based
# Outline: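 Competition binding with [3H]NECA at 30 nM on stably transfected CHO cells. Nonspecific binding defined with 1 mM theophylline. Dissociation constants (Ki) obtained by nonlinear curve fitting.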
row,SMILES,Ki [nM]
1,CNC(=O)[C@H]1O[C@@H](n2cnc3c(NOC)nc(C#Cc4ccc(C)cc4)nc32)[C@H](O)[C@@H]1O,14700
2,CCCCCc1ccc(C#Cc2nc(NOC)c3ncn([C@@H]4O[C@H](CO)[C@@H](O)[C@H]4O)c3n2)cc1,6520

# Now from value to molecule:
row,Ki [nM],SMILES
1,5740,CONc1nc(C#C[Si](C)(C)C)nc2c1ncn2[C@@H]1O[C@H](CO)[C@@H](O)[C@H]1O
2,3130,CONc1nc(C#Cc2ccc(C(N)=O)cc2)nc2c1ncn2[C@@H]1O[C@H](CO)[C@@H](O)[C@H]1O
3,3960,CONc1nc(C#Cc2ccc(F)cc2)nc2c1ncn2[C@@H]1O[C@H](CO)[C@@H](O)[C@H]1O
4,4210,CCNC(=O)[C@H]1O[C@@H](n2cnc3c(NOC)nc(C#Cc4ccc(C(C)=O)cc4)nc32)[C@H](O)[C@@H]1O
5,6290,CCNC(=O)[C@H]1O[C@@H](n2cnc3c(NOC)nc(C#Cc4ccc(F)cc4)nc32)[C@H](O)[C@@H]1O

# Target: T2, Adenosine receptor A3 (Homo sapiens, UniProt P0DMS8)
# T2 sequence (P0DMS8 whole entry): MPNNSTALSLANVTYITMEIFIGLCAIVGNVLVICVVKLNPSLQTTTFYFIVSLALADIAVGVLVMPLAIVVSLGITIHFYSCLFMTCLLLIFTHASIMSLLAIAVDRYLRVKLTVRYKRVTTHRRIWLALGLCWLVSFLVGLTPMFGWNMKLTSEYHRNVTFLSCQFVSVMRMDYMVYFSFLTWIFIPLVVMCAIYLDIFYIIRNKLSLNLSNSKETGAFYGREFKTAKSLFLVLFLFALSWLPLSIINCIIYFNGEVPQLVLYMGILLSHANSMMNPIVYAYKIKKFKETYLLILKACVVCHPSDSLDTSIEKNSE
# Assay: Displacement of [3H]NECA from human recombinant adenosine A3 receptor expressed in CHO cells
# Assay type: cell-based
# Outline: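 [3H]NECA used at 10 nM as radioligand in competition experiments, stably transfected CHO cells. Nonspecific binding defined with 1 mM theophylline. Ki from nonlinear curve fitting.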
row,SMILES,Ki [nM]
1,CNC(=O)[C@H]1O[C@@H](n2cnc3c(NOC)nc(C#Cc4ccc(C)cc4)nc32)[C@H](O)[C@@H]1O,3.3
2,CCCCCc1ccc(C#Cc2nc(NOC)c3ncn([C@@H]4O[C@H](CO)[C@@H](O)[C@H]4O)c3n2)cc1,39

# Other lines, results leading:
row,Ki [nM],SMILES
1,13,CONc1nc(C#C[Si](C)(C)C)nc2c1ncn2[C@@H]1O[C@H](CO)[C@@H](O)[C@H]1O
2,5.2,CONc1nc(C#Cc2ccc(C(N)=O)cc2)nc2c1ncn2[C@@H]1O[C@H](CO)[C@@H](O)[C@H]1O
3,4.4,CONc1nc(C#Cc2ccc(F)cc2)nc2c1ncn2[C@@H]1O[C@H](CO)[C@@H](O)[C@H]1O
4,4,CCNC(=O)[C@H]1O[C@@H](n2cnc3c(NOC)nc(C#Cc4ccc(C(C)=O)cc4)nc32)[C@H](O)[C@@H]1O
5,3.2,CCNC(=O)[C@H]1O[C@@H](n2cnc3c(NOC)nc(C#Cc4ccc(F)cc4)nc32)[C@H](O)[C@@H]1O

# Target: Adenosine receptors; A1 & A3 (Homo sapiens) (UniProt P30542+P0DMS8)
# Assay: Selectivity for human adenosine A3 receptor over human adenosine A1 receptor
# Assay type: protein assay
row,SMILES,Ratio Ki
1,CNC(=O)[C@H]1O[C@@H](n2cnc3c(NOC)nc(C#Cc4ccc(C)cc4)nc32)[C@H](O)[C@@H]1O,3600
2,CCNC(=O)[C@H]1O[C@@H](n2cnc3c(N)nc(C#Cc4ccccc4)nc32)[C@H](O)[C@@H]1O,90
3,Nc1nc(C#Cc2ccccc2)nc2c1ncn2[C@@H]1O[C@H](CO)[C@@H](O)[C@H]1O,24
4,CCCCCc1ccc(C#Cc2nc(NOC)c3ncn([C@@H]4O[C@H](CO)[C@@H](O)[C@H]4O)c3n2)cc1,19

# Other lines, results leading:
row,Ratio Ki,SMILES
1,1.7,CONc1nc(C#C[Si](C)(C)C)nc2c1ncn2[C@@H]1O[C@H](CO)[C@@H](O)[C@H]1O
2,173,CONc1nc(C#Cc2ccc(C(N)=O)cc2)nc2c1ncn2[C@@H]1O[C@H](CO)[C@@H](O)[C@H]1O
3,634,CONc1nc(C#Cc2ccc(F)cc2)nc2c1ncn2[C@@H]1O[C@H](CO)[C@@H](O)[C@H]1O
4,307,CCNC(=O)[C@H]1O[C@@H](n2cnc3c(NOC)nc(C#Cc4ccc(C(C)=O)cc4)nc32)[C@H](O)[C@@H]1O
5,587,CCNC(=O)[C@H]1O[C@@H](n2cnc3c(NOC)nc(C#Cc4ccc(F)cc4)nc32)[C@H](O)[C@@H]1O

# Target: Adenosine receptors; A2a & A3 (Homo sapiens) (UniProt P0DMS8+P29274)
# Assay: Selectivity for human adenosine A3 receptor over human adenosine A2A receptor
# Assay type: protein assay
row,SMILES,Ratio Ki
1,CNC(=O)[C@H]1O[C@@H](n2cnc3c(NOC)nc(C#Cc4ccc(C)cc4)nc32)[C@H](O)[C@@H]1O,4500
2,CCNC(=O)[C@H]1O[C@@H](n2cnc3c(N)nc(C#Cc4ccccc4)nc32)[C@H](O)[C@@H]1O,100
3,Nc1nc(C#Cc2ccccc2)nc2c1ncn2[C@@H]1O[C@H](CO)[C@@H](O)[C@H]1O,23
4,CCCCCc1ccc(C#Cc2nc(NOC)c3ncn([C@@H]4O[C@H](CO)[C@@H](O)[C@H]4O)c3n2)cc1,167

# Next, values leading:
row,Ratio Ki,SMILES
1,441,CONc1nc(C#C[Si](C)(C)C)nc2c1ncn2[C@@H]1O[C@H](CO)[C@@H](O)[C@H]1O
2,602,CONc1nc(C#Cc2ccc(C(N)=O)cc2)nc2c1ncn2[C@@H]1O[C@H](CO)[C@@H](O)[C@H]1O
3,900,CONc1nc(C#Cc2ccc(F)cc2)nc2c1ncn2[C@@H]1O[C@H](CO)[C@@H](O)[C@H]1O
4,1100,CCNC(=O)[C@H]1O[C@@H](n2cnc3c(NOC)nc(C#Cc4ccc(C(C)=O)cc4)nc32)[C@H](O)[C@@H]1O
5,2000,CCNC(=O)[C@H]1O[C@@H](n2cnc3c(NOC)nc(C#Cc4ccc(F)cc4)nc32)[C@H](O)[C@@H]1O

# Reference: ChEMBL document CHEMBL1142938 (J Med Chem, 2007)
